Measured values: ChEMBL document CHEMBL4613280, “Development of Pyrazolo[3,4-d]pyrimidine Kinase Inhibitors as Potential Clinical Candidates for Glioblastoma Multiforme” (ACS Med Chem Lett, 2020)

Assays:
[1] = Synergistic cytotoxicity against human GCE28 cells assessed as combination index measured after 48 hrs in presence of 2-[[4-(2-phenylethylamino)-1-[styryl]pyrazolo[3,4-d]pyrimidin-6-yl]amino]ethanol by Chou-Talalay assay; assay type: functional
Procedure, shortened: (§1)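 Each drug pair dosed at a 1:1 molar ratio on the GBM lines and incubated 48 h. CI computed from three independent IC50 experiments (n = 3), reported as mean ± SD.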

[2] = Cytotoxicity against human GIN28 cells derived from invasive region of GBM patient assessed as reduction in cell viability measured after 48 hrs by Prestoblue assay; assay type: functional, cell-based
Procedure, shortened: (§2)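 Compounds diluted in DMEM containing 10% FBS and applied for 48 h. Viability read by PrestoBlue. IC50 calculated from three independent experiments, mean ± SE. Two-way ANOVA with Dunnett's multiple comparisons test.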

[3] = Cytotoxicity against human GIN8 cells derived from invasive region of GBM patient assessed as reduction in cell viability measured after 48 hrs by Prestoblue assay; assay type: functional, cell-based; procedure, shortened: as §2
[4] = Synergistic cytotoxicity against human GIN28 cells assessed as combination index measured after 48 hrs in presence of 2-[[4-(2-phenylethylamino)-1-[styryl]pyrazolo[3,4-d]pyrimidin-6-yl]amino]ethanol by Chou-Talalay assay; assay type: functional; procedure, shortened: as §1
[5] = Synergistic cytotoxicity against human GIN8 cells assessed as combination index measured after 48 hrs in presence of N-(3-bromophenyl)-1-(2-chloro-2-phenylethyl)-6-(2-morpholinoethylsulfanyl)pyrazolo[3,4-d]pyrimidin-4-amine by Chou-Talalay assay; assay type: functional
Procedure, shortened: (§3)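 Two kinase inhibitors were combined at a 1:1 molar ratio, diluted in DMEM with 10% FBS, and incubated with the GBM cells for 48 h. Viability was read by PrestoBlue. Combination index values were calculated from three independent IC50 experiments (n = 3) and are reported as mean ± SD.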

[6] = Antagonistic cytotoxicity against human GIN8 cells assessed as combination index measured after 48 hrs in presence of 2-[[4-(2-phenylethylamino)-1-[styryl]pyrazolo[3,4-d]pyrimidin-6-yl]amino]ethanol by Chou-Talalay assay; assay type: functional; procedure, shortened: as §1
[7] = Synergistic cytotoxicity against human GCE28 cells assessed as combination index measured after 48 hrs in presence of N-(3-bromophenyl)-1-(2-chloro-2-phenylethyl)-6-(2-morpholinoethylsulfanyl)pyrazolo[3,4-d]pyrimidin-4-amine by Chou-Talalay assay; assay type: functional; procedure, shortened: as §1
[8] = Cytotoxicity against human GCE28 cells derived from central tumor core of GBM patient assessed as reduction in cell viability measured after 48 hrs by Prestoblue assay; assay type: functional, cell-based; procedure, shortened: as §2
[9] = Synergistic cytotoxicity against human GIN28 cells assessed as combination index measured after 48 hrs in presence of N-(3-bromophenyl)-1-(2-chloro-2-phenylethyl)-6-(2-morpholinoethylsulfanyl)pyrazolo[3,4-d]pyrimidin-4-amine by Chou-Talalay assay; assay type: functional; procedure, shortened: as §3

Question: With Nc1ncnc2c1c(-c1ccc(Cl)cc1)nn2CC(Cl)c1ccccc1 (centres undefined) as the compound, how does the CI [1] read?
Answer: 0.46

Question: What about the IC50 [2] of the same compound?
Answer: 49.8 µM

Question: What about the IC50 [3] of the same compound?
Answer: 54.7 µM

Question: And the CI [4]?
Answer: 0.57

Question: And the CI [5]?
Answer: 0.53

Question: And the CI [6]?
Answer: 1.13

Question: What about the CI [7] of the same compound?
Answer: 0.88

Question: What about the IC50 [8] of the same compound?
Answer: 47.6 µM

Question: And the CI [9]?
Answer: 0.76
